Converted amounts (≈) assume the structure as drawn. The source made the active and inactive calls.
Experiments:
Rattus norvegicus [1] = assay: Analgesic activity in Sprague-Dawley rat MIA-induced osteoarthritic pain model assessed as increase in paw withdrawal threshold at 3 mg/kg, ip by von Frey filaments assay; format: functional, organism-based
Procedure, shortened: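 Rat MIA osteoarthritis pain model, with analgesia read as von Frey paw withdrawal threshold. In blocking runs, 3 mg/kg IP agonist was combined with the CB2 antagonist AR401733 (10 mg/kg PO) or the CB1 antagonist rimonabant (10 mg/kg PO).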

Rattus norvegicus [2] = assay: Toxicity in Sprague-Dawley rat MIA-induced osteoarthritic pain model assessed as induction of tachyphylaxis at 10 mg/kg, ip administered twice daily for 5 days measured 1 hr post dose at 1 day interval for 5 days during compound dosing; format: organism-based; details: in vivo
Procedure, shortened: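 MIA-treated rats were dosed IP twice daily for 5 days. Reversal of hypersensitivity was measured by von Frey paw withdrawal threshold 1 h after the morning dose on days 1, 3 and 5. Morphine was given on the same regimen for comparison.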

[3] = Stability of the compound; format: physicochemical
Cytochrome P450 1A2 = biological target: T1, Cytochrome P450 1A2 (Homo sapiens, UniProt P05177); assay: Inhibition of CYP1A2 (unknown origin); format: ADME
T1 sequence (P05177 whole entry): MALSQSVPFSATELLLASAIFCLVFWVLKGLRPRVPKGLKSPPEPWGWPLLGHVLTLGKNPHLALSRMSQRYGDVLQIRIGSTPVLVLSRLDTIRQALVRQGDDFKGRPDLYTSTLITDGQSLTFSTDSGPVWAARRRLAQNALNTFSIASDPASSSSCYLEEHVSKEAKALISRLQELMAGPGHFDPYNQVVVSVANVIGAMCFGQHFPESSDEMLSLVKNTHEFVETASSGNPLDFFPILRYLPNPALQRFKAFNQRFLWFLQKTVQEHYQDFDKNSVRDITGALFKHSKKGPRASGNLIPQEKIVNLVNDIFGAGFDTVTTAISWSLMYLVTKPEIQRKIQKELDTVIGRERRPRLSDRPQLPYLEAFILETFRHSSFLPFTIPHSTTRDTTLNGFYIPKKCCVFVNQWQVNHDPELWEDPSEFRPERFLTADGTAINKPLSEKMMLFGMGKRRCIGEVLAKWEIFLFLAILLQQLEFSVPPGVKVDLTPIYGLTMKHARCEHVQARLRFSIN

Cytochrome P450 2D6 = Cytochrome P450 2D6 (Homo sapiens, UniProt P10635); assay: Inhibition of CYP2D6 (unknown origin); format: ADME
Cytochrome P450 2D6, sequence (P10635 whole entry): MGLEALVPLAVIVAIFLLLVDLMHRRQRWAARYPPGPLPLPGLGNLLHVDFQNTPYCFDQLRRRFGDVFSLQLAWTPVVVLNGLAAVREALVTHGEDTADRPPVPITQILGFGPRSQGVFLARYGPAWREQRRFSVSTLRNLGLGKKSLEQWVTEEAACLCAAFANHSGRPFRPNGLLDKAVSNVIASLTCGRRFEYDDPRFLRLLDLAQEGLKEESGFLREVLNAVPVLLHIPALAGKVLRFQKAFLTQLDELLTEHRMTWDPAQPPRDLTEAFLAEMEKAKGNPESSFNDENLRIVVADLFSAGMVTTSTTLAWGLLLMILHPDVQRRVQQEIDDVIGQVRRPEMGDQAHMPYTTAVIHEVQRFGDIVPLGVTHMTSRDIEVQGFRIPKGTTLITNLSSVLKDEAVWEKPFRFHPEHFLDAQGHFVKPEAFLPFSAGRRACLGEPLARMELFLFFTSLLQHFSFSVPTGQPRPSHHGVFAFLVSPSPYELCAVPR

[4] = Protein binding in mouse plasma assessed as unbound fraction; format: ADME, cell-free
[5] = Ratio of drug level in brain to plasma in Sprague-Dawley rat at 3 mg/kg, po measured after 2 hrs; format: ADME, organism-based; details: brain and plasma, read-out: BPR
Cannabinoid receptor 2 [6] = biological target: T2, Cannabinoid receptor 2 (Rattus norvegicus, UniProt Q9QZN9); assay: Agonist activity at recombinant rat CB2 receptor expressed in HEK293 cells assessed as increase in beta arrestin recruitment measured after 2 to 3 hrs by PathHunter assay; format: functional, cell-based
T2 sequence (Q9QZN9 whole entry): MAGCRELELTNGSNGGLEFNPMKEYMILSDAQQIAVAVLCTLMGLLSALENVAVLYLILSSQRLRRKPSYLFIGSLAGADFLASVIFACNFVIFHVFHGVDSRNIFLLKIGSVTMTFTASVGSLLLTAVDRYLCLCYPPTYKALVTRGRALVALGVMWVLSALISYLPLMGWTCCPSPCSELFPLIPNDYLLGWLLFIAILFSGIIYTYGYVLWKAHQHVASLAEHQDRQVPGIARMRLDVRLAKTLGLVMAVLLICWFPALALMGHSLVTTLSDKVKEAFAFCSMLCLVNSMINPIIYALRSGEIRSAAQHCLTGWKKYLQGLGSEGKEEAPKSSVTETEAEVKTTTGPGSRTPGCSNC

[7] = biological target: T3, Cannabinoid receptor 2 (Rattus norvegicus) (UniProt Q9QZN9); assay: Agonist activity at recombinant rat CB2 receptor expressed in HEK293 cells assessed as increase in beta arrestin recruitment measured after 2 to 3 hrs by PathHunter assay relative to CP55940; format: functional, cell-based
T3 sequence (whole entry): T2 sequence (Q9QZN9 whole entry)
Procedure, shortened: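 Beta-arrestin recruitment EC50 is the mean of three or more independent experiments (logSD < 0.4). Intrinsic activity (Emax) is expressed relative to CP-55,940 set at 100.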

Rattus norvegicus [8] = assay: Acute toxicity in Sprague-Dawley rat assessed as histopathological abnormalities at 30 to 300 mg/kg, po administered for 14 days measured during compound dosing; format: organism-based; details: in vivo, 336 h
Rattus norvegicus [9] = assay: Analgesic activity in Sprague-Dawley rat MIA-induced osteoarthritic pain model assessed as increase in paw withdrawal threshold at 3 mg/kg, po after 1 hr in presence of CB1 antagonist rimonabant by von Frey filaments assay; format: functional, organism-based
[10] = biological target: T3, Cannabinoid receptor 2 (Rattus norvegicus); assay: Induction of recombinant HA-tagged rat CB2 receptor internalization expressed in CHOK1 cells at 10 uM measured after 1 hr by time-resolved flow cytometry relative to CP55940; format: functional, cell-based
Salmonella typhimurium [11] = assay: Mutagenicity in Salmonella typhimurium in presence of liver S9 fraction by Ames test; format: toxicity, organism-based; details: salmonella enterica subsp. enterica serovar typhimurium
[12] = biological target: T4, Voltage-gated inwardly rectifying potassium channel KCNH2 (Homo sapiens, UniProt Q12809); assay: Inhibition of human ERG by patch-clamp method
T4 sequence (Q12809 whole entry): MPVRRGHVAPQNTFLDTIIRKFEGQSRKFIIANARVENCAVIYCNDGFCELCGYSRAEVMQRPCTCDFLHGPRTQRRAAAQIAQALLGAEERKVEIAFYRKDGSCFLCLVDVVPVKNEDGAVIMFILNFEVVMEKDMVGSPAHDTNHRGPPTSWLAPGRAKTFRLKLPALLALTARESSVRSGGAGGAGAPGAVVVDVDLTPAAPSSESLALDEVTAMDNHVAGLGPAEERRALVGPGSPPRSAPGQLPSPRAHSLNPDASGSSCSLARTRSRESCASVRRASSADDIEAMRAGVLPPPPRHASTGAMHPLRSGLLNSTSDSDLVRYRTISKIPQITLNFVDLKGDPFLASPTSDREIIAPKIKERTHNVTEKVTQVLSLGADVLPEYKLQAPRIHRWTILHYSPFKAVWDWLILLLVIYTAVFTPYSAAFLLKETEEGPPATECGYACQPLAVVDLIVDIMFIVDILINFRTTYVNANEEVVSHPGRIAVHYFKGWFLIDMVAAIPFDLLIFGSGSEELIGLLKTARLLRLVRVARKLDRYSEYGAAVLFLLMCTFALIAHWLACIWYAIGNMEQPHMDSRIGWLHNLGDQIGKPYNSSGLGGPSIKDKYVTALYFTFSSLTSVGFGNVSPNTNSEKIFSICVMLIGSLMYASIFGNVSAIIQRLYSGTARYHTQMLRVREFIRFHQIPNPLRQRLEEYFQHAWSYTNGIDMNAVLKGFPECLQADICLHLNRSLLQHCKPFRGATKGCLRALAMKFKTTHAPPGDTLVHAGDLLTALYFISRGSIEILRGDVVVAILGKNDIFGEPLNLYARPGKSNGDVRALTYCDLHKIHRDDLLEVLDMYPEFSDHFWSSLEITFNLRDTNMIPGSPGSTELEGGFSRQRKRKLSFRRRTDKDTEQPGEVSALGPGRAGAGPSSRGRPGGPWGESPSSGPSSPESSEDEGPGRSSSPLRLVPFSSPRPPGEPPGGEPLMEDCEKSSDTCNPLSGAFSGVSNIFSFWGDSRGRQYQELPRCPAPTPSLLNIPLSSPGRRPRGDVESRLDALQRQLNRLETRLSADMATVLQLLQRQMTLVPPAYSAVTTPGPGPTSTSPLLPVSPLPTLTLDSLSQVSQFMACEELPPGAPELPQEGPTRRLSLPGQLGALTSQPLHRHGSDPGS

[13] = Protein binding in monkey plasma assessed as unbound fraction; format: ADME, cell-free, Macaca mulatta; details: rhesus monkey
Cytochrome P450 2C19 = Cytochrome P450 2C19 (Homo sapiens, UniProt P33261); assay: Inhibition of CYP2C19 (unknown origin); format: ADME
Cytochrome P450 2C19, sequence (P33261 whole entry): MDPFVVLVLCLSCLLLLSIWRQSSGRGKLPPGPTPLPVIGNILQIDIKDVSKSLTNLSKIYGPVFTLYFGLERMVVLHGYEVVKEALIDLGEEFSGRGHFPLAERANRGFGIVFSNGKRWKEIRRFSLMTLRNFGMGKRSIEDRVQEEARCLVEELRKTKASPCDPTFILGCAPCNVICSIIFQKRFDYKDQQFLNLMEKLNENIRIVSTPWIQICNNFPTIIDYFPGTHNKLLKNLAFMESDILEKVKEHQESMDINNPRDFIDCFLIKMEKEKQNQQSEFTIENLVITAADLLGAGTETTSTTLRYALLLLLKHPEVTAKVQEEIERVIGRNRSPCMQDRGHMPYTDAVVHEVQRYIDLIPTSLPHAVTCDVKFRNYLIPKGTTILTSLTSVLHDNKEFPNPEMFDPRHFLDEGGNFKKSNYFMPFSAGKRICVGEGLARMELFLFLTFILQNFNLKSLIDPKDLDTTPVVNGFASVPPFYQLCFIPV

Rattus norvegicus [14] = assay: Toxicity in Sprague-Dawley rat assessed as change in core body temperature up to 100 mg/kg, po measured after 60 mins by rectal probe method; format: organism-based; details: in vivo, 1 h
[15] = Half life in human liver microsomes; format: ADME, microsome
HepG2 = assay: Cytotoxicity against human HepG2 cells up to 1000 uM; format: cell-based
Procedure, shortened: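 Essential Cell Function panel in live HepG2 cells, measuring several cellular parameters.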

Cannabinoid receptor 1 = Cannabinoid receptor 1 (Rattus norvegicus, UniProt P20272); assay: Agonist activity at recombinant rat CB1 receptor expressed in HEK293 cells assessed as increase in beta arrestin recruitment measured after 2 to 3 hrs by PathHunter assay; format: functional, cell-based
Cannabinoid receptor 1, sequence (P20272 whole entry): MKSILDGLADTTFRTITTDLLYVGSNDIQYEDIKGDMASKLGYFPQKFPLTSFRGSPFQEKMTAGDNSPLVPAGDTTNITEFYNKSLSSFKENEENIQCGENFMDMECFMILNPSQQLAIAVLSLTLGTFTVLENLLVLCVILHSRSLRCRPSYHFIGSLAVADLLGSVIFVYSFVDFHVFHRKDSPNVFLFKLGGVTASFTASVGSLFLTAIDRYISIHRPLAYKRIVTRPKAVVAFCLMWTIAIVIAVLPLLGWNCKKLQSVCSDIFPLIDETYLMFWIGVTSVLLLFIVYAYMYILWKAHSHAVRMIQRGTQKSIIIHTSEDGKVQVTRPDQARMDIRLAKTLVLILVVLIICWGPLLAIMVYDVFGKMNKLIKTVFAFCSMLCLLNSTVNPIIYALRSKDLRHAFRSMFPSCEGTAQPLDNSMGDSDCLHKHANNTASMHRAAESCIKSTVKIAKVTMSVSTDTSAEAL

Cytochrome P450 2C9 = Cytochrome P450 2C9 (Homo sapiens, UniProt P11712); assay: Inhibition of CYP2C9 (unknown origin); format: ADME
Cytochrome P450 2C9, sequence (P11712 whole entry): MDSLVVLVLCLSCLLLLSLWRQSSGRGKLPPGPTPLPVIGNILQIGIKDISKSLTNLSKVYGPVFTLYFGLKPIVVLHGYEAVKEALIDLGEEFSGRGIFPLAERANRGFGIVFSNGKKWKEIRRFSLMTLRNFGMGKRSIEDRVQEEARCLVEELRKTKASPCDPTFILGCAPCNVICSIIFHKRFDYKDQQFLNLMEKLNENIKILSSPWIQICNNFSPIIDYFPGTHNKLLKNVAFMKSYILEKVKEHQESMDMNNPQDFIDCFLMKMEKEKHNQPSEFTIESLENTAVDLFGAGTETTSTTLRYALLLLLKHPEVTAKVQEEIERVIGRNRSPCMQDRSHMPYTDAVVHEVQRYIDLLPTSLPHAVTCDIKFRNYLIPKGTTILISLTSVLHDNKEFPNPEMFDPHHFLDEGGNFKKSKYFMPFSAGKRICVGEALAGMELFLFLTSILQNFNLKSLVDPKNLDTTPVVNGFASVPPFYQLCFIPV

Rattus norvegicus [16] = assay: Analgesic activity in Sprague-Dawley rat MIA-induced osteoarthritic pain model assessed as increase in paw withdrawal threshold at 3 mg/kg, ip administered twice daily for 5 days measured 1 hr post dose at 1 day interval for 5 days during compound dosing; format: functional, organism-based
Procedure, shortened: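 Rats with MIA-induced late-phase hypersensitivity were dosed IP twice daily for 5 days. Von Frey paw withdrawal thresholds were measured 1 h after the morning dose on days 1, 3 and 5.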

Rattus norvegicus [17] = assay: Analgesic activity in Sprague-Dawley rat MIA-induced osteoarthritic pain model assessed as increase in paw withdrawal threshold at 3 mg/kg, po after 1 hr in presence of CB2 antagonist SR144528 by von Frey filaments assay; format: functional, organism-based
[18] = Half life in mouse liver microsomes; format: ADME, microsome
Salmonella typhimurium [19] = assay: Mutagenicity in Salmonella typhimurium in absence of liver S9 fraction by Ames test; format: toxicity, organism-based; details: salmonella enterica subsp. enterica serovar typhimurium
Rattus norvegicus [20] = assay: Analgesic activity in Sprague-Dawley rat MIA-induced osteoarthritic pain model assessed as increase in paw withdrawal threshold at 3 mg/kg, po after 1 hr in presence of CB2 inverse agonist AR401733 by von Frey filaments assay; format: functional, organism-based
[21] = Half life in rat liver microsomes; format: ADME, microsome
Rattus norvegicus [22] = assay: Analgesic activity in Sprague-Dawley rat MIA-induced osteoarthritic pain model assessed as increase in paw withdrawal threshold at 3 mg/kg, po after 1 hr in presence of CB2 antagonist […] by von Frey filaments assay; format: functional, organism-based
[23] = Protein binding in human plasma assessed as unbound fraction; format: ADME, cell-free
[24] = Aqueous solubility of the compound at pH 2 to 7 using solid samples; format: physicochemical; details: aqueous solution
[25] = biological target: T4, Voltage-gated inwardly rectifying potassium channel KCNH2; assay: Inhibition of [3H]-astemizole binding to human ERG
Cytochrome P450 3A4 = Cytochrome P450 3A4 (Homo sapiens, UniProt P08684); assay: Inhibition of CYP3A4 (unknown origin); format: ADME
Cytochrome P450 3A4, sequence (P08684 whole entry): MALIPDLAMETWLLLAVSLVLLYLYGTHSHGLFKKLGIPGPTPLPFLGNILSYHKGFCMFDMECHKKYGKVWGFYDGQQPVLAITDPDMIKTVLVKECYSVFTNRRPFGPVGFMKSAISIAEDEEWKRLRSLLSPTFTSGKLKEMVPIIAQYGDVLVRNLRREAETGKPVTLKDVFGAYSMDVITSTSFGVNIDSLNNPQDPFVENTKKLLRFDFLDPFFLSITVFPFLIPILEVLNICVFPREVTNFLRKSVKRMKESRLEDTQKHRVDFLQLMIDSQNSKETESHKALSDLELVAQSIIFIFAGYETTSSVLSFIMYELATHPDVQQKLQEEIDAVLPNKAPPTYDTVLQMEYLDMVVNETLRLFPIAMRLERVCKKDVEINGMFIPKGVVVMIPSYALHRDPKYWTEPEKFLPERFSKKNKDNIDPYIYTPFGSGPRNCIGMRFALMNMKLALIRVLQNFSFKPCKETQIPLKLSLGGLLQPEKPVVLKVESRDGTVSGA

Cannabinoid receptor 2 [26] = biological target: Cannabinoid receptor 2 (Homo sapiens, UniProt P34972); assay: Agonist activity at recombinant human CB2 receptor expressed in HEK293 cells assessed as increase in beta arrestin recruitment measured after 2 to 3 hrs by PathHunter assay relative to CP55940; format: functional, cell-based
Cannabinoid receptor 2 (Homo sapiens, UniProt P34972), sequence (P34972 whole entry): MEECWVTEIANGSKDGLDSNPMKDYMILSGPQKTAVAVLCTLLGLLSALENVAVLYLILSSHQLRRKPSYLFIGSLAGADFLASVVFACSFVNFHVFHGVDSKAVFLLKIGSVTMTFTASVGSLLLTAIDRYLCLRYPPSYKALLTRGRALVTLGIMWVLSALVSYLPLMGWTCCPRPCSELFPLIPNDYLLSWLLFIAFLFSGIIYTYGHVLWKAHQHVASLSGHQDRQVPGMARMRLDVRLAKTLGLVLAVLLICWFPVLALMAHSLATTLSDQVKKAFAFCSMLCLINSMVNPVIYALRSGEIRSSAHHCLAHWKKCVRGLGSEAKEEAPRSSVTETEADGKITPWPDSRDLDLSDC

Rattus norvegicus [27] = assay: Acute toxicity in Sprague-Dawley rat assessed as lethargy at 300 mg/kg, po administered for 14 days measured on day 2 to 14 during compound dosing; format: organism-based; details: in vivo, 336 h
Procedure, shortened: (§1)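 Male and female Sprague-Dawley rats in a 14-day dose-range-finding toxicity study with oral dose groups of 0, 30, 100 and 300 mg/kg. Animals were watched for clinical signs such as lethargy over the dosing period.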

Rattus norvegicus [28] = assay: Analgesic activity in po dosed Sprague-Dawley rat MIA-induced osteoarthritic pain model assessed as increase in paw withdrawal threshold after 1 hr by von Frey filaments assay; format: functional
Procedure, shortened: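 Von Frey paw withdrawal thresholds were read 1 h post-dose to assess late-phase hypersensitivity. ED50 was derived from the dose-response.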

[29] = Protein binding in dog plasma assessed as unbound fraction; format: ADME, cell-free, Canis lupus familiaris
Rattus norvegicus [30] = assay: Inhibition of paw withdrawal threshold in Sprague-Dawley rat MIA-induced osteoarthritic pain model at 10 mg/kg, po measured up to 4 hrs; format: organism-based; details: in vivo
Rattus norvegicus [31] = assay: Acute toxicity in Sprague-Dawley rat assessed as hematological changes at 30 to 300 mg/kg, po administered for 14 days measured during compound dosing; format: organism-based; details: in vivo, 336 h
[32] = Protein binding in rat plasma assessed as unbound fraction; format: ADME, cell-free
Rattus norvegicus [33] = assay: Acute toxicity in Sprague-Dawley rat assessed as lethargy at 300 mg/kg, po administered for 14 days measured on day 1 during compound dosing; format: organism-based; details: in vivo, 336 h; procedure, shortened: as §1

Question: With `CN1CC[C@]23c4c5ccc(O)c4O[C@H]2[C@@H](O)C=C[C@H]3[C@H]1C5` [MORPHINE] as the compound, how does the Activity (Rattus norvegicus [1]) read?
Answer: Active

Question: What about the Activity (Rattus norvegicus [2]) of the same compound?
Answer: Toxic

Question: What does the source list for `CC(C)(C)[C@@H](CO)NC(=O)c1nn(-c2c[n+]([O-])ccn2)c2c1C[C@@H]1C[C@H]21` [OLORINAB]?
Answer: Stability [3]: Stable; IC50 (Cytochrome P450 1A2): > 50 µM; IC50 (Cytochrome P450 2D6): > 50 µM; fraction unbound [4]: 0.1 to 0.2; Kp at 2 h [5]: 0.04; EC50 (Cannabinoid receptor 2 [6]): 0.0076 µM; Emax [7]: 100%; Activity (Rattus norvegicus [8]): Non-Toxic; Activity (Rattus norvegicus [9]): inactive; Activity [10]: 106%; Activity (Salmonella typhimurium [11]): Non-Toxic; IC50 [12]: > 30 µM; fraction unbound [13]: 0.1 to 0.2; IC50 (Cytochrome P450 2C19): > 50 µM; Activity (Rattus norvegicus [14]): Non-Toxic; half-life [15]: > 1 h; Activity (HepG2): Non-Toxic; EC50 (Cannabinoid receptor 1): 10 to 30 µM; IC50 (Cytochrome P450 2C9): > 50 µM; Activity (Rattus norvegicus [16]): Active; Activity (Rattus norvegicus [17]): inactive; half-life [18]: > 1 h; Activity (Salmonella typhimurium [19]): Non-Toxic; Activity (Rattus norvegicus [20]): inactive; half-life [21]: > 1 h; Activity (Rattus norvegicus [22]): inactive; fraction unbound [23]: 0.1 to 0.2; solubility thermodynamic [24]: 2000 µg/mL (≈ 5.6 mM); IC50 [25]: > 30 µM; IC50 (Cytochrome P450 3A4): > 50 µM; Emax (Cannabinoid receptor 2 [26]): 106%; Activity (Rattus norvegicus [27]): Non-Toxic; ED50 (Rattus norvegicus [28]): 2.3 mg/kg; fraction unbound [29]: 0.1 to 0.2; inhibition (INH) (Rattus norvegicus [30]): Non-Toxic; Activity (Rattus norvegicus [31]): Non-Toxic; fraction unbound [32]: 0.1 to 0.2; Activity (Rattus norvegicus [33]): Toxic

— ChEMBL document CHEMBL4138258 (ACS Med Chem Lett, 2017)
